# Compound activity as filed in PubChem BioAssay.
# KCNK3 block: human KCNK3 channel inhibitors, primary screen, CHO cells, FluxOR thallium flux, B-score. B-score at 10 µM. Potassium channel subfamily K member 3 (Homo sapiens), O14649. FluxOR fluorescence; active compounds read low. 0.84% of 340,000 active;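 active = B-score under library mean minus 4 SD, starting fluorescence ratio at most library mean plus 5 SD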;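 also: more negative B-score means stronger inhibition of thallium flux through KCNK3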
# Target sequence (O14649 whole entry, looked up): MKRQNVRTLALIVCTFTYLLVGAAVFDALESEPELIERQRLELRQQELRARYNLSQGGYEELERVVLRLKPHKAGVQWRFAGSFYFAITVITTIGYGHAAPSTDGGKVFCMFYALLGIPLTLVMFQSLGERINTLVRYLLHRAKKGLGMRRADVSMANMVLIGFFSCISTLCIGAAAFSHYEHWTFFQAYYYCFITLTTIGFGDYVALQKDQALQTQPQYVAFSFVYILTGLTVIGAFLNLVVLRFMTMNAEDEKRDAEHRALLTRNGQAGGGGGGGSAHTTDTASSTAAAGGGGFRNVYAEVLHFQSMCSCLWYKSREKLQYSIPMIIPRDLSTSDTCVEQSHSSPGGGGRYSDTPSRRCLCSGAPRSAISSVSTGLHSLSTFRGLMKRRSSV
# KCNQ1 inh: inhibitors of human KCNQ1 channel, primary screen, cell-based, thallium flux, high-throughput | Potassium voltage-gated channel subfamily KQT member 1 (Homo sapiens), P51787 | CHO-K1 KCNQ1, FluxOR thallium flux fluorescence; active compounds read high | B-score at 10 µM | 1.3% of 310,000 active;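 active = compounds whose thallium flux B-score, printed positive for inhibition, exceeds three library SD while starting fluorescence stays within three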;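 also: channel opened by potassium depolarization with thallium stimulus after 20 min compound exposure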
# KCNQ1 act: potentiators or activators of KCNQ1 channel, primary screen, cell-based, thallium flux, high-throughput; Potassium voltage-gated channel subfamily KQT member 1 (Homo sapiens), P51787; CHO-K1 KCNQ1, thallium flux FluxOR fluorescence; active compounds read high; B-score at 10 µM; 0.35% of 310,000 active;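 active = fluorescence ratio B-score, a plate-corrected score, at least three library SD, with initial intensity B-score within 5 SD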
#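 Assay system: CHO-K1 cells stably expressing KCNQ1; Medium: assay buffer with matched DMSO; Also added: K+/Tl+ depolarizing stimulus; Dosing: single dose; Timing: dye 90 min, compound 20 min, room temperature; Measured by: kinetic FluxOR thallium fluorescence, 10-s 1-Hz baseline, 110-s post-stimulus read; Read-out: peak-minus-minimum fluorescence over initial fluorescence, negative-control normalized, B-scored.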
# Kir21 block: inhibitors of mouse Kir2.1 inward-rectifier potassium channel. 0.85% of 310,000 active. AID 1672, 2009. Inward rectifier potassium channel 2 (Mus musculus), P35561. B-score at 10 µM. HEK293-Kir2.1, FluxOR thallium flux fluorescence; active compounds read low;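 active = fluorescence ratio B-score at or below minus 3 SD of library scores, with starting-brightness B-score within 2 SD, cut at about -4.2 in these data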;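 also: channel flux triggered by added potassium and thallium sulfate stimulus; B-score of peak minus minimum fluorescence over baseline after thallium stimulus; more negative B-score means stronger Kir2.1 block with less thallium influx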
# KCNK9 block: KCNK9 potassium channel inhibitors, primary screen, HEK293 cells, thallium flux. Potassium channel subfamily K member 9 (Homo sapiens), Q9NPC2. FluxOR thallium flux fluorescence; active compounds read low. B-score at 10 µM. 1.2% of 310,000 active. AID 488922, 2010;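 active = ratio B-score over 3 SD below the library mean, with starting fluorescence within 5 SD of its mean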;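 also: negative B-score means less thallium flux so channel inhibition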
# hERG protect: hERG rescue from dofetilide block, primary screen, cell-based, CHO-hERG, FluxOR thallium flux, dofetilide IC70. Voltage-gated inwardly rectifying potassium channel KCNH2 (Homo sapiens), Q12809. dofetilide IC70 present. activation (rescue from dofetilide block), less the hit threshold, % at 10 µM. 0.51% of 310,000 active. AID 1511, 2009;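 active = activation above the mean of controls blocked by dofetilide plus 5 SD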;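 also: thallium influx through hERG after potassium depolarization seen as dye fluorescence rise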
# KCNK9 block conf: KCNK9 potassium channel inhibitors, confirmation, HEK293 cells, thallium flux, duplicate | inhibition, % at 10 µM | FluxOR thallium flux fluorescence | 43% of 4,900 active | AID 492992, 2010 | shares compounds with KCNK9 block;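 active = thallium signal inhibited by more than 5 SD of the compound-free buffer control wells, on both duplicate plates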
# Kir2-1 spec: mouse Kir2.1 channel inhibition, confirmation, selectivity assay for KCNK9 modulator project, cell-based, HEK293, thallium flux; shares compounds with KCNK9 block; Kir2.1 cells, FluxOR thallium flux fluorescence; inhibition, % at 10 µM; 4% of 4,900 active;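 active = thallium signal drop more than 5 SD beyond the mean of the no-compound control wells, seen in both duplicate plates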;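 also: signal is fluorescence rise after thallium addition divided by baseline fluorescence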
# KCNK9 uninduced: thallium flux in non-induced HEK293 cells, confirmation, counter-screen for KCNK9 inhibitor project, cell-based, second counter screen, non-induced KCNK9-HEK293; FluxOR thallium flux; shares compounds with KCNK9 block; inhibition, % at 10 µM; 40% of 4,900 active;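 active = thallium signal drop beyond 5 SD of the untreated control mean, on both duplicate plates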
# Numbers stand for hits; – = inactive; · = no result given. In the library only some 3.7% were active in any assay of this set; here they are far more common.
SMILES,KCNK3 block,KCNQ1 inh,KCNQ1 act,Kir21 block,KCNK9 block,hERG protect,KCNK9 block conf,Kir2-1 spec,KCNK9 uninduced
CCCCN(C(=O)Cc1ccc(S(=O)(=O)N2CCOCC2)s1)c1ccccc1,–,–,–,–,–,–,–,–,–
Cc1cc(C)c(C(=O)OCC(=O)Nc2cccc(S(=O)(=O)N3CCCCC3)c2)c(C)c1,–,6,–,–,–,–,–,–,–
Cc1ccc(C(=O)N2CCOCC2)cc1S(=O)(=O)N1CCCCC1,–,–,–,–,–,–,·,·,·
O=C(Nc1ccccc1Cc1ccccc1)c1oc2ccccc2c1COc1ccccc1,–,–,–,–,-8.7,–,51%,–,31%
COc1ccc(OC)c(NC(=O)CSc2sc3c(O)cc(=O)[nH]c3c2C#N)c1,–,–,–,–,–,–,·,·,·
O=C(COC(=O)CCNS(=O)(=O)c1cccc(C(F)(F)F)c1)NC(=O)NC1CCCCC1,–,–,–,–,-15,–,61%,–,31%
CC1CCCCN1C(=O)CN1CCC(c2nc3ccc(Cl)cc3[nH]2)CC1 (stereo unspecified),–,–,–,–,–,–,·,·,·
COc1cccc(-c2nc(CS(=O)(=O)CC(=O)Nc3ccc(C(C)=O)cc3)c(C)o2)c1,–,–,–,–,–,–,·,·,·
CN(CCCC1CCCC1)C(=O)c1cc(COc2ccc(F)cc2F)on1,–,–,–,–,–,–,–,–,–
CN(Cc1ccc(F)cc1)Cc1nc(CCc2ccccc2)no1,–,–,–,–,–,–,–,–,–
O=C(NC1CCCC1)c1cccc(S(=O)(=O)N2CCOCC2)c1,–,·,·,·,·,·,·,·,·
O=C(N/N=C/c1cccs1)c1cc(-c2cccc3ccccc23)n[nH]1,–,–,–,–,-13,–,54%,–,32%
Cc1ccc(C(C)NC(=O)/C(C#N)=C\c2c(C)[nH]c3ccccc23)cc1 (stereo unspecified),–,–,–,–,–,–,–,–,–
N#Cc1nc(Cc2cccc3ccccc23)oc1NCc1ccco1,–,–,–,–,-11,–,40%,–,38%
Fc1ccccc1C1c2cccn2CCN1C(=S)Nc1cccc(Br)c1 (stereo unspecified),–,–,–,–,-11,–,36%,–,48%
OCCN1CCOCCOc2ccccc2OCCOCC1,–,–,–,–,–,–,·,·,·
CCOc1ncccc1C(=O)OCC(=O)Nc1cc(S(=O)(=O)N2CCOCC2)ccc1C,–,–,–,–,–,–,·,·,·
CCOC(=O)c1c(NC(=O)c2ccco2)sc2c1CCCCC2,–,–,–,–,–,–,·,·,·
O=S(=O)(Cc1ccccc1)N=Nc1c(O)[nH]c2ccc(Br)cc12,–,–,–,–,–,–,·,·,·
Cc1cccc(C)c1OCC(O)CN1CCN(c2ccccc2)CC1 (stereo unspecified),–,–,–,–,–,–,–,–,–
Cc1[nH]c2ccccc2c1C(=O)CSc1nnc(C2CC2)o1,–,·,·,·,·,·,·,·,·
OCCNCc1cc(Br)ccc1OCc1ccc(Cl)cc1Cl,–,–,–,–,–,–,·,·,·
OC(COC(c1ccccc1)c1ccccc1)CN1CCN(c2cccc(Cl)c2)CC1 (stereo unspecified),–,–,–,–,–,–,–,–,–
COc1cc(N(C)C)ccc1C=c1c2ccccc2n2c1cc(-c1ccccc1)[n+]2C,–,·,·,·,·,·,·,·,·
C=CCC1(CC=C)CCCN1C(=O)c1cc(COc2cccc(OC)c2)on1,–,–,–,–,–,–,–,–,–
SMILES,KCNK3 block,KCNQ1 inh,KCNQ1 act,Kir21 block,KCNK9 block,hERG protect,KCNK9 block conf,Kir2-1 spec,KCNK9 uninduced
Cc1ccccc1C(=O)NC1CCN(CC(=O)Nc2ccccc2Cl)CC1,–,–,–,–,–,–,·,·,·
Cc1cccc(Cc2nc3ccccc3[nH]2)c1,–,·,·,·,·,·,·,·,·
C[C@@H]1CC[C@@]23COC(=O)C2=CCC[C@@H]3[C@@]1(C)CC/C(=C/CO)CO,–,·,·,·,·,·,·,·,·
CCCCCCCCCCOC(=O)Cn1c(COc2ccc(Cl)cc2)[n+](C)c2ccccc21,–,–,–,–,-10.5,–,72.5%,49.5%,–
O=C(Cc1cccs1)NC(c1ccccc1)c1ccccc1,–,–,–,–,–,–,·,·,·
Cc1ccc(/C=N/N2CCN(Cc3cccc4ccccc34)CC2)o1,–,–,–,–,–,–,–,–,–
COc1ccccc1CN1CCc2c([nH]c3ccccc23)C1,–,–,–,–,–,–,·,·,·
CCC(C)N(C(=O)CSc1nnc(C)n1C)C1CCS(=O)(=O)C1 (stereo unspecified),–,–,–,–,–,–,·,·,·
CCC1=C(OC(=O)N(CC)CC)N2C(=O)OC(=NCCc3c[nH]c4ccccc34)[C@]2(Cc2ccccc2)[C@H]2C1=CC[C@H]1C(=O)N(C)C(=O)[C@H]12,–,–,–,–,-9.5,–,41%,–,40%
COc1ccc(NC(=O)c2cccs2)cc1C(=O)N1CCN(c2ccccc2)CC1,–,–,–,–,–,–,·,·,·
CCN(C(=O)COC(=O)CCOc1cc(C)ccc1C)c1c(N)n(Cc2ccccc2)c(=O)[nH]c1=O,–,·,·,·,·,·,·,·,·
CCN(CC)c1ccc(/C=C/C(=O)C2C(=O)C=C(C)OC2=O)cc1 (stereo unspecified),–,–,–,–,-9.53,–,86.5%,101.0%,85.0%
